Activity calls are given as the source filed them. The calls are words filed in the database; no cut-off is given here.
Tests used:
[1] = system: Oryctolagus cuniculus; assay: Increase in circulating cGMP level in New Zealand white rabbit at 1.3 mg/kg, iv after 20 mins of ischemia by enzyme immunoassay relative to control; assay type: functional, organism-based; design: dose 1.3 mg/kg
Procedure, shortened: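 Plasma from rabbits dosed 1.3 mg/kg iv (40 and 1 min pre-ischemia) drawn at 20 min of sustained ischemia. cGMP by competitive enzyme immunoassay: alkaline phosphatase-cGMP conjugate plus polyclonal antibody, 2 h at 25 C shaking, p-nitrophenyl phosphate 1 h, read 450 nm corrected at 550 nm; concentration from standard curve.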

[2] = system: Oryctolagus cuniculus; assay: Decrease in MDA level in New Zealand white rabbit at 1.3 mg/kg, iv after 20 mins of reperfusion relative to control; assay type: functional, organism-based; design: dose 1.3 mg/kg
Procedure, shortened: (§1)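 Rabbit plasma sampled at baseline, 20 min ischemia, and 1 and 20 min reperfusion after 1.3 mg/kg iv (two boluses). MDA by N-methyl-2-phenyl-indole colorimetric kit: 0.2 ml plasma plus reagent and HCl, 45 C for 60 min, centrifuged, A586; MDA standard curve (2-20 lmol/ml); triplicate; mean ± SEM.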

[3] = system: Oryctolagus cuniculus; assay: Cardioprotective effect in New Zealand white rabbit assessed as reduction of infract size at 1.3 mg/kg, iv administered before 30 mins of ischemia and 3 hrs of reperfusion in presence of mitoKATP blocker 5-hydroxydecanoic acid relative to control; assay type: functional; design: scale not given: the % may be the effect or the level left
Procedure, shortened: (§2)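 Anesthetized (pentobarbital 30 mg/kg iv), ventilated male rabbits; regional myocardial ischemia 30 min, reperfusion 3 h. Total 1.3 mg/kg split into two iv boluses in 0.2 ml DMSO + 0.8 ml saline, 40 min and 1 min before ischemia; controls got vehicle. Microspheres delineated risk zone; 3 mm slices stained with 1% TTC, 20 min, 37 C; infarct/risk volume ratio (%). n = 5-10 per group.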

[4] = system: Oryctolagus cuniculus; assay: Increase in MDA level in New Zealand white rabbit at 1.3 mg/kg, iv after 20 mins of ischemia relative to control; assay type: functional, organism-based; design: dose 1.3 mg/kg; procedure, shortened: as §1
[5] = system: Oryctolagus cuniculus; assay: Cardioprotective effect in New Zealand white rabbit assessed as reduction of infract size at 1.3 mg/kg, iv administered before 30 mins of ischemia and 3 hrs of reperfusion relative to control; assay type: functional; design: scale not given: the % may be the effect or the level left; procedure, shortened: as §2
[6] = system: Oryctolagus cuniculus; assay: Cardioprotective effect in New Zealand white rabbit assessed as reduction of infract size at 1.3 mg/kg, iv administered before 30 of mins ischemia and 3 hrs of reperfusion in presence of adenosine receptor blocker 8-(p-sulfonyl) theophylline relative to control; assay type: functional; design: scale not given: the % may be the effect or the level left; procedure, shortened: as §2

Row | SMILES | Activity [1] | Activity [2] | Activity [3] [%] | Activity [4] | Activity [5] [%] | Activity [6] [%]
1 | O=[N+]([O-])OCCCCCCCCCCCn1cnc2c(N3CCCCC3)ncnc21 | Active | Active | – | – | – | –
2 | O=C(NCCO[N+](=O)[O-])c1cc2ccccc2[nH]1 | Active | Active | 40.12 | Active | 20.5 | –
3 | O=C(NCCO[N+](=O)[O-])c1ccc2ccccc2n1 | Active | Active | – | Active | 22.4 | –
4 | O=[N+]([O-])OCCCCCCn1cnc2c(N3CCCCC3)ncnc21 | – | Active | 21.9 | – | 19.8 | 28.03

From ChEMBL document CHEMBL1144733, “Design and synthesis of nitrate esters of aromatic heterocyclic compounds as pharmacological preconditioning agents” (2008)
